High-throughput results as filed in PubChem BioAssay.
SIAE primary – human SIAE inhibitors, primary screen, biochemical, fluorescence polarization, FP-Rh probe, 1536-well HTS; Sialate O-acetylesterase (Homo sapiens), Q9HAT2; SIAE FP-Rh probe binding; inhibition, % at 9.66 µM; 0.69% of 370,000 active; AID 1053197, 2014;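 active means inhibition above a cutoff: mean of compounds within the control limits plus 3 SD of those, cut at about 17% in these data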;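 further: 0% = plate median of compound wells and 100% = probe without SIAE protein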
HTRA1 inhibitor – HTRA1 serine protease inhibitors, primary screen, biochemical, fluorescence polarization, HTS; 0.5% of 340,000 active; Q92743; recombinant HTRA1, FP-rhodamine activity-based probe; inhibition, % at 5.96 µM; AID 504803, 2011; in the data active means inhibition above about 36%;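 further: 0% = enzyme with DMSO and 100% = wells lacking enzyme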
PAD4 FP inh – human PAD4 inhibitors, primary screen, biochemical, fluorescence polarization, 1536-well format. Protein-arginine deiminase type-4 (Homo sapiens), Q9UM07. recombinant PAD4, RCA probe fluorescence polarization. inhibition, % at 6.36 µM. 0.41% of 330,000 active;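 active means percent inhibition above a cutoff equal to the mean of all tested compounds plus 3 SD, cut at about 15% in these data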;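 further: 0% = PAD4 with RCA probe and DMSO and 100% = probe without PAD4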
TDP2 inh – human TDP2 enzyme inhibitors, primary screen, biochemical, epi absorbance, recombinant enzyme; T5PNP hydrolysis, p-nitrophenol absorbance 415 nm; inhibition, % at 12.8 µM; 0.34% of 370,000 active; AID 720702, 2013;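 active means inhibition above the mean of all tested compounds plus 3 SD, set per campaign, cut at about 25% in these data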;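 further: 0% = DMSO with enzyme and 100% = buffer with substrate but no TDP2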
Target sequence (O95551 whole entry, looked up): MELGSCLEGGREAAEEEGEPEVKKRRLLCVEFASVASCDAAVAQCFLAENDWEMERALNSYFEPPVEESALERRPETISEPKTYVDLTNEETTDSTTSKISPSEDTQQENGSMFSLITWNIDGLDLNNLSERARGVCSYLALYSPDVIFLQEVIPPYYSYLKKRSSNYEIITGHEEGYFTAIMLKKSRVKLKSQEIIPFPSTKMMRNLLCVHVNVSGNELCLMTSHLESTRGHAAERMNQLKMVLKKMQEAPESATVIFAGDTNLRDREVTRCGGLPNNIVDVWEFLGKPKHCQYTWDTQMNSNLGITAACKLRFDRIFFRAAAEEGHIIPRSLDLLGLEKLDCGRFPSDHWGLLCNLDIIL
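Read-out basis: percent inhibition. System: recombinant human TDP2. Buffer or medium: Mg2+-containing Tris-HCl buffer, pH 7.5. Repeats: single replicate. Timing: reaction 2 h, 37 °C. Benchmarks: high control without enzyme, low control DMSO plus TDP2. Probe or stimulus: 5 mM T5PNP. Doses: 12.8 µM only. Measured by: epi absorbance of p-nitrophenol freed from T5PNP by hydrolysis.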
mABHD4 FP – ABHD4 inhibitors, primary screen, biochemical, fluorescence polarization, mouse | (Lyso)-N-acylphosphatidylethanolamine lipase (Mus musculus), Q8VD66 | purified mABHD4, FP-Rh probe fluorescence polarization | inhibition, % at 8.92 µM | 0.54% of 370,000 active | AID 720543, 2013;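 active means inhibition exceeding the mean over every tested compound plus 3 SD, cut at about 30% in these data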;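 further: 0% = plate median of compound wells and 100% = S159A mutant with DMSO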
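assay system = mABHD4 protein | compound dosing = single nominal dose of 8.92 µM, 0.89% DMSO final | read-out basis = percent inhibition of probe binding, normalized to plate controls | schedule = Enzyme–compound pre-incubation 45 min, then probe 60 min, both 25 °C | detection = fluorescence polarization, excitation 525 nm, emission 598 nm, BODIPY TMR filters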
TCR-CD3 inh – inhibitors of human TCR-CD3 interaction, primary screen, biochemical, fluorescence, TAMRA-labeled TCR probe; inhibition, % at 9.4 µM; 0.37% of 360,000 active; T-cell receptor (TCR);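 further: recombinant mutant TCR 2C K166C tagged with TAMRA read by polarization; 0% = receptor in buffer alone and 100% = receptor with positive control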
HTRA1 conf – HTRA1 protease inhibitors, retest, confirmation, biochemical, fluorescence polarization. shares compounds with HTRA1 inhibitor. recombinant HTRA1, FP-rhodamine activity-based probe. inhibition, % at 5.96 µM. 66% of 1,600 active;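 active means mean inhibition over three repeats above a set limit taken from the earlier primary screen, cut at about 37% in these data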;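 further: 0% = HTRA1 with DMSO and 100% = wells lacking HTRA1; inhibitors block probe binding so polarization drops and inhibition rises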
BSA probe FL – compounds interfering with TAMRA-BSA probe, counter-screen for TCR-CD3 interaction inhibitor project, biochemical, fluorescence, TAMRA-labeled BSA; shares compounds with TCR-CD3 inh; TAMRA-labeled BSA probe fluorescence counterscreen; inhibition, % at 9.4 µM; 10% of 1,200 active; in the data active means inhibition above about 23%;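 further: 0% = buffer low control and 100% = reference high control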
TCR-CD3 conf – TCR-CD3 interaction inhibitors, retest, confirmation, biochemical, fluorescence, TAMRA-labeled TCR probe. TAMRA-labeled TCR probe fluorescence binding assay. 48% of 1,200 active. shares compounds with TCR-CD3 inh. inhibition, % at 9.4 µM
mABHD4 conf – ABHD4 inhibitors, retest, confirmation, biochemical, fluorescence polarization, mouse. shares compounds with mABHD4 FP. purified mABHD4, FP-Rh probe fluorescence polarization. inhibition, % at 8.92 µM. 55% of 1,800 active. AID 720658, 2013;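 active means mean inhibition across replicates above the hit cutoff set in the primary screen, cut at about 30% in these data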;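 further: 0% = wild-type ABHD4 with DMSO and 100% = catalytically dead S159A mutant with DMSO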
Active calls of the source: *; . = no result shown. The list is not random: actives were taken first. Their share in the collection is about 2%. Unless noted, no stated cut-off is given here; in the data, active means inhibition above about 19%; inactive means the rest.

SMILES	SIAE primary	HTRA1 inhibitor	PAD4 FP inh	TDP2 inh	mABHD4 FP	TCR-CD3 inh	HTRA1 conf	mABHD4 conf	others
Cc1ccc([N+](=O)[O-])cc1NC(=S)NC(=O)C(C)(C)C	-2	-2	0	0	0	6	.	.
O=C(NCc1ccccn1)C1Nc2ccc(C(F)(F)F)cc2C2C=CCC12 (centres undefined)	16	45*	-6	10	32*	-6	4	4
Cc1cccc2c(N=Nc3ccc(S(=O)(=O)Nc4cccc(Cl)c4)cc3[N+](=O)[O-])c(O)[nH]c12	3	37*	-1	3	43*	3	28	-43
O=C(OC12CCCN(C1)/C(=C/c1ccc(Cl)cc1)C2)c1ccccc1 (centres undefined)	7	.	.	-5	0	.	.	.
Cc1cc(/C=N/n2c(COc3ccccc3)nc3ccccc3c2=O)c(O)c([N+](=O)[O-])c1	24*	41*	1	-17	16	39*	54*	.	BSA probe FL=35*;TCR-CD3 conf=56*
CC(=O)Nc1ccc(NC(=O)Oc2ccccc2)cc1	-11	-8	4	-13	-3	3	.	.
CCN(CC)c1ccc(N=C2C(=O)Nc3ccccc32)cc1	15	63*	13	5	46*	-5	44*	51*
O=C(NNS(=O)(=O)c1ccc(F)cc1)c1ccccc1	-7	7	-2	8	6	-2	.	.
Cc1ccc(N)c([N+](=O)[O-])c1	1	-1	1	-10	0	5	.	.
Cc1cc(NS(=O)(=O)c2ccc(NC(=O)c3ccccc3F)cc2)no1	-2	6	-4	-6	-4	-2	.	.
Cc1ccn2cc(-c3ccc(O)c(O)c3)nc2c1	6	44*	-1	-8	26	34*	65*	.	BSA probe FL=-9;TCR-CD3 conf=26*
CN(C)c1cc2c(c(N(C)C)c1)C(=O)c1ccccc1C2=O	0	41*	-4	10	41*	-5	50*	33*
COc1cc(-c2nnc(SCc3cc(=O)oc4cc(O)c(O)cc34)o2)cc(OC)c1OC	1	47*	2	1	33*	28*	35	.	BSA probe FL=-16;TCR-CD3 conf=40*
O=C(CN1CCOCC1)OCCCC1CCCCC1	4	-1	4	0	-2	2	.	.
O=c1[nH]c(-c2ccccn2)cc2ccccc12	3	1	6	7	5	1	.	.
Cc1ccc(CNC(=O)c2ccc(S(=O)(=O)N3CCCCCC3)cc2)cc1	-1	1	.	4	2	-2	.	.
O=C(O)c1cc(N2N=C(C(F)(F)F)/C(=C/C=C/c3ccco3)C2=O)ccc1Cl	5	41*	.	12	58*	26*	14	.	BSA probe FL=13;TCR-CD3 conf=34*
C[C@H]1[C@@H](OC(=O)NCCc2ccccc2)CC[C@@]23CCCN2C(=O)CCC[C@@H]13	-9	.	.	-4	5	.	.	.
CC(C)N=c1scc(-c2cccs2)n1/N=C/c1ccc(O)c(O)c1O	14	57*	-3	-9	41*	7	65*	54*
